Assay results gathered from unrelated publications.
Target: D(3) dopamine receptor (DRD3, Homo sapiens, UniProt P35462)

SMILES	observed	mode	technique	tested at	inhibition
Cc1c(N2CCNCC2)nc2ccc(Br)cc2c1C(=O)NC[C@H](CCC(=O)O)c1ccccc1Cl	ligand displacement			10 µM	3.81%
COc1ccc(S(=O)(=O)N2CCCCC2)cc1C	ligand displacement		radioligand	10 µM	< 30%
N#CC1(c2ccccn2)CCN(Cc2cc(C(=O)O)c(=O)n3ccccc23)CC1	cell-free assay			10 µM	-7.39%
CC(C)N1CCC[C@H]1CNC(=O)c1cn(C2CCCC2)c(=O)c2c1c1ccccc1n2C	ligand displacement		radioligand	10 µM	26%
c1ccc(C2(N3CCCCC3)CCCCC2)cc1	enzyme activity	inhibitor		10 µM	-9.9%
COc1ccc(C(=O)NCc2cc(C(C)C)no2)cc1OC1CCN(C)CC1	ligand displacement		radioligand	10 µM	15%
c1ccc(C(NCCNC(c2ccccc2)c2ccccc2)c2ccccc2)cc1	cell-free assay			10 µM	77%
COCc1c(-c2cc3cc(C)cc(OC)c3s2)c2c(N)ncnn2c1CN1CCNC(=O)C1	ligand displacement		radioligand	10 µM	29%
C[C@H](C(=O)N[C@H]1COc2ccccc2[C@@H]1S(C)(=O)=O)c1ccc(F)cc1	cell-free assay			10 µM	6%
O=C(Nc1cccnn1)N1CCN([C@@H]2CCOc3cc(C(F)(F)F)ccc32)CC1	cell-free assay			20 µM	9%
CC(C)Cn1cnc2c(N)nc3ccccc3c21	ligand displacement		radioligand	10 µM	18%
CCc1ccc(OCC(=O)N2CCN(Cc3ccc4c(c3)OCO4)CC2)c(Br)c1	enzyme activity	inhibitor		10 µM	-4.8%
CN(CCN1CCC(OC(=O)Nc2ccccc2-c2ccccc2)CC1)C(=O)c1ccc(CN2CCC(C(N)=O)CC2)cc1	ligand displacement		radioligand	1 µM	-4%
